# In the library only some 2.8% were active in any assay of this set; here they are far more common.
# NPY-Y1 antag – NPY-Y1 receptor antagonists, primary screen, cell-based; 200,000 tested, 1% active; inhibition, % at 3.6 µM; Neuropeptide Y receptor type 1 (Homo sapiens), P25929; HEK293-CNG Y1 cells, membrane potential fluorescence; NPY at EC95, then isoproterenol; AID 1040, 2008;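 active = inhibition above the campaign mean inhibition of all tested compounds plus 3 SD, cut at about 20% in these data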;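 also: 0% = DMSO wells given NPY plus isoproterenol and 100% = isoproterenol alone without NPY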
# Target sequence (P25929 whole entry, looked up): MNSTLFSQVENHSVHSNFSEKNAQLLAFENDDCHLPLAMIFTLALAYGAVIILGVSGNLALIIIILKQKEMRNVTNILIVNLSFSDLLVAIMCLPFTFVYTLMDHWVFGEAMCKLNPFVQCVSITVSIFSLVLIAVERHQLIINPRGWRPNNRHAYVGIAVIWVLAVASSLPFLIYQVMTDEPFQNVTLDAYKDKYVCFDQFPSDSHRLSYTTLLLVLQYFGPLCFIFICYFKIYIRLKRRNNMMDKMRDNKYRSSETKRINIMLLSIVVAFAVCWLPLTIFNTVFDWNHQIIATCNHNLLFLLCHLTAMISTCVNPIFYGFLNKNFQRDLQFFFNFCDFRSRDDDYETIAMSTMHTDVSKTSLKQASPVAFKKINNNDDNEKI
#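 Material: HEK293 Y1/CNG channel cell line | Also added: NPY (25 nM), isoproterenol (1 µM), Ro 20-1724 (25 µM) | Compound: One concentration, 3.6 µM, in 0.4% DMSO | Schedule: 3 h dye uptake, 1 h room-temperature compound, 45 min post-isoproterenol | Signal: Membrane-potential fluorescent dye readout | Read-out: % inhibition of NPY effect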
# NPY-Y1 PAM-ag – NPY-Y1 receptor potentiators or agonists, primary screen, cell-based. 220,000 tested, 0.37% active. NPY-Y1 expressing cells, potentiator/agonist activation. activation, % at 3.6 µM. Neuropeptide Y receptor type 1 (Homo sapiens), P25929; in the data active = activation above about 33%, passing the limit was not always enough;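 also: cells stimulated with NPY at EC10 then isoproterenol at EC100; 0% = low agonist plus stimulus and 100% = saturating agonist plus stimulus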
# NPY-Y2 PAM-ag – NPY-Y2 potentiators or agonists, primary screen, cell-based; Neuropeptide Y receptor type 2 (Homo sapiens), P49146; cells expressing NPY-Y2, potentiator/agonist read-out; activation, % at 3.6 µM; 220,000 tested, 0.45% active; AID 1359, 2008; in the data active = activation above about 27%;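 also: cells stimulated with NPY near EC25 plus isoproterenol at EC100; 0% = vehicle plus submaximal agonist and 100% = vehicle plus saturating agonist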
# PGE2 EP2 inh – human EP2 receptor antagonists, primary screen, TR-FRET cAMP, C6 glioma cells | Prostaglandin E2 receptor EP2 subtype (Homo sapiens), P43116 | C6 glioma cells expressing human EP2; cells stimulated with saturating PGE2 | inhibition, % at 25 µM | 260,000 tested, 0.52% active | AID 1422, 2008;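 active = percent inhibition above 40 after rounding to a whole number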;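 also: rat C6 glioma host cells with rolipram phosphodiesterase inhibitor present; the protocol text gives 20 µM as final concentration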
# NPY-Y2 antag – NPY-Y2 receptor antagonists, primary screen, cell-based; AID 793, 2007; 140,000 tested, 0.99% active; NPY-Y2 expressing cells, antagonist mode; inhibition, % at 2.7 µM; in the data active = inhibition above about 17%;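 also: 0% = vehicle with agonist challenge and 100% = reference antagonist with challenge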
# EP2 modulator – EP2 receptor modulators, cAMP readout, primary screen, cell-based, HTRF cAMP, PGE2 stimulation. Prostaglandin E2 receptor EP2 subtype (Homo sapiens), P43116. EP2-expressing cells, cAMP HTRF FRET, PGE2 co-stimulation. induction, % at 25 µM. 260,000 tested, 0.83% active. AID 940, 2007;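 active = compounds whose cAMP rise, as percent of the full-agonist control response, exceeds 60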;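 also: rat C6 glioma line stably carrying human EP2 under a CMV promoter; the protocol text gives 20 µM as final concentration; 100% = response of wells given 1 µM PGE2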
# Numbers without * were called inactive; . = no result given.
SMILES,NPY-Y1 antag,NPY-Y1 PAM-ag,NPY-Y2 PAM-ag,PGE2 EP2 inh,NPY-Y2 antag,EP2 modulator
Oc1cc(O)c2c(c1)O[C@@H](c1ccc(O)c(O)c1)[C@H](O[C@@]1(c3cc(O)c(O)c(O)c3)Oc3cc(O)cc(O)c3[C@H](O)[C@H]1O)C2,.,.,.,57.0*,.,11.7
Oc1ccc(Cc2nccc3cc(O)c(O)cc23)cc1O,.,.,.,52.9*,.,-8.4
Cc1ccccc1OCC(=O)NCC(=O)OCC(=O)c1cccs1,.,.,.,10.4,.,-32.7
O=S(=O)(O)c1cccc(N=Nc2c(O)ccc3ccccc23)c1,.,-13.6,3.9,1.8,.,-6.9
CC(C)(C)c1ccc(Cn2nnc3c(=O)[nH]c(C4CCN(C(=O)C5CCCCC5)CC4)nc32)cc1,.,.,.,7.7,.,71.5*
COC(=O)C1(C)CN(S(=O)(=O)c2ccc(C)cc2)c2cc(OC)ccc2C1=O (centres undefined),-2.5,-8.6,-2.3,-2.0,2.8,24.9
CSc1ccccc1C(=O)Nc1nc2ccccc2[nH]1,0.4,-13.5,-3.2,4.7,.,-40.5
CCOC(=O)N1CCN(CC(O)COCc2ccc(OC)c(OC)c2)CC1 (centres undefined),-2.1,-34.4,-9.9,6.6,0.8,-1.9
CC[C@H](Cn1nnc2ccccc2c1=O)NC(=O)c1cnccn1,.,.,.,6.9,.,8.7
COc1ccc(CN2CCC(O)(c3ccc(F)cc3)CC2)cc1CO,.,.,.,5.3,.,-22.4
CCN(CC)c1nc2cc(C)ccc2cc1/C=C(\C#N)C(N)=O,-1.7,-4.8,8.5,6.4,.,62.5*
Cc1ccc(-c2cc(C(=O)N/N=C/c3c[nH]c4ccccc34)[nH]n2)cc1,-3.1,3.9,17.1,57.7*,-0.6,-78.4
O=C1C=C(N2CCN(c3ccccn3)CC2)C(=O)c2c(O)ccc(O)c21,.,.,.,66.1*,.,-8.7
N#Cc1c(N)sc(=S)c2c1CCCC2,0.5,-11.7,8.0,63.7*,2.1,14.1
COc1ccc(CN(Cc2cc3c(C)cc(C)cc3[nH]c2=O)C(=O)NC2CCCCC2)cc1,.,.,.,7.4,.,-6.7
O=S(=O)(O)c1cc(O)c2c(O)c(N=Nc3cccc4ccccc34)c(S(=O)(=O)O)cc2c1,.,.,.,56.6*,.,-14.0
CC(c1ccccc1)N(NC(=O)C(O)(c1ccccc1)c1ccccc1)C(=O)c1ccccc1 (centres undefined),22.3*,3.3,2.6,8.8,30.6*,32.4
CC(=O)O[C@H]1CC[C@@]2(C)C(=CC[C@H]3[C@H]2CC[C@]2(C)[C@@H]4[C@@H](C)[C@]5(CC[C@H](C)CN5)O[C@@H]4C[C@@H]32)C1,.,.,.,45.1*,.,10.7
COc1cc2c(cc1CN(Cc1cccnc1)C1CC(C)(C)NC(C)(C)C1)OCO2,.,.,.,3.7,.,-6.5
COc1ccc2cc(CN(C(=S)Nc3ccc(F)cc3)C3CCCC3)c(=O)[nH]c2c1,.,.,.,4.0,.,-0.5
O=C(Nc1ccc(N2CCN(C(=O)c3ccccc3)CC2)cc1)c1ccc([N+](=O)[O-])o1,-0.9,9.6,-3.8,49.0*,.,-47.6
Cc1cc(-c2cc(N)c(=O)n(CC(=O)NCc3ccco3)n2)c(C)o1,.,.,.,7.2,.,-39.9
O=C(C(c1ccccc1)C1CCCC1)N1CCC(n2nnc3cccnc32)CC1 (centres undefined),.,.,.,7.9,.,9.8
Cc1ccc(C(O)CN2CCC3(CC2)CC(O)c2ccc4ccccc4c2O3)cc1 (centres undefined),.,.,.,4.0,.,-85.2
CCn1c(COc2ccccc2C)nnc1SCC(=O)Nc1sc2c(c1C#N)CCCC2,.,.,.,13.3,.,47.3
SMILES,NPY-Y1 antag,NPY-Y1 PAM-ag,NPY-Y2 PAM-ag,PGE2 EP2 inh,NPY-Y2 antag,EP2 modulator
CCCCC(CC)CNS(=O)(=O)c1ccc2c(c1)CCN2C(=O)CCC(=O)O (centres undefined),-7.7,40.7*,18.5,3.1,-0.5,21.4
COc1ccc(-c2cc([C@H](O)[C@@H]3CCCCN3)c3ccccc3n2)cc1,.,.,.,50.3*,.,-23.0
O=C(Cc1cccs1)N(Cc1ccco1)C1(C(=O)NC2CCCCC2)CCCCC1,49.7*,8.6,-11.4,4.3,29.6*,58.7
COC(=O)CN1C(c2cccc(Cl)c2)=Nc2ccc(Cl)cc2C1c1ccccc1 (centres undefined),38.7*,-42.9,-21.2,4.7,27.6*,41.3
Cc1ccc(C2(C(=O)N3CCC(n4nnc5ccccc5c4=O)CC3)CC2)cc1,.,.,.,4.7,.,-6.7
CC1CCCC(C)N1C(=O)CSc1nnc(NC(=O)c2ccc(F)cc2F)s1 (centres undefined),.,.,.,12.9,.,-0.1
CCOC(=O)Cn1c(C(F)(F)F)nc2nc(Cl)c(Cl)nc21,.,.,.,40.0*,.,-33.1
COc1ccc2nc(NC(=O)C3CCN(S(=O)(=O)c4cccc5nsnc45)CC3)sc2c1,-8.1,46.8*,29.4,14.4,-1.7,-38.0
[N-]=[N+]=CC(=O)C(c1ccccc1)(c1ccccc1)c1ccccc1,.,-1.6,-11.5,8.4,.,75.7*
O=C(NC1CCCCC1)C(c1ccc2ncccc2c1)N(Cc1ccc2c(c1)OCO2)C(=O)c1ccc2c(c1)OCCO2 (centres undefined),3.3,-12.8,-6.7,20.6,5.2,31.0
C=CCn1ncc(CN(CCN(C)C)Cc2ccc(C)o2)c1C,.,.,.,2.9,.,-48.5
Cn1ncc(SCc2ccccc2)c(Cl)c1=O,.,1.9,2.2,6.2,.,-31.4
O=C(CSc1nnc2c3ccccc3nc(C3CCCCC3)n12)N1CCOCC1,.,.,.,14.9,.,0.1
CCn1c2cc(C)sc2c2cnn(CC(=O)NC3CCCCC3C)c(=O)c21 (centres undefined),.,.,.,.,.,-26.1
C(=C\c1ccccc1)/CSc1nnc(-c2ccccc2)n1Cc1ccco1,21.1*,-32.7,-21.2,5.1,25.5*,25.4
COc1ccc(Nc2cnn(-c3nc4ccccc4s3)c(=O)c2Cl)cc1,-1.3,-5.3,-1.9,60.9*,1.3,-75.5
CCOC(=O)Cn1nnc(-c2ccc(C)cc2)n1,.,.,.,12.6,.,5.2
CCOC(=O)c1c(N)sc(=S)c2c1CCC2,-3.9,-19.1,-25.0,60.8*,0.7,5.1
CC(C)(C)NC(=O)CN(CC1CCCO1)C(=O)CCC(=O)Nc1nccs1 (centres undefined),.,.,.,7.6,.,-5.2
N=c1c2c(-c3ccccc3)c(-c3ccccc3)n(Cc3ccccc3)c2ncn1CCO,61.2*,-99.8,-24.9,4.0,63.2*,2.9
CCOC(=O)N1CCN(CC(O)COc2ccc(C)cc2C(C)(C)C)CC1 (centres undefined),-10.8,76.8*,61.1*,8.8,0.5,31.5
